# Reference: ChEMBL document CHEMBL3259528, “Exploring 5-nitrofuran derivatives against nosocomial pathogens: synthesis, antimicrobial activity and chemometric analysis” (2014)
# The source made the active and inactive calls. The calls are words filed in the database; no cut-off is given here.
# Columns and labels:
# Staphylococcus aureus [1] = assay: Antimicrobial activity against Staphylococcus aureus ATCC 29213 after 24 to 48 hrs by two-fold broth microdilution method; type: functional
# Enterobacter cloacae [2] = assay: Antimicrobial activity against Enterobacter cloacae ATCC 23355 after 24 to 48 hrs by two-fold broth microdilution method; type: functional
# Staphylococcus aureus [3] = assay: Antimicrobial activity against Staphylococcus aureus ATCC 29213 after 18 hrs by modified broth microdilution method; type: functional
# Summary of the method: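 PGI90, the concentration giving 90% growth inhibition, fitted with an exponential growth curve from at least seven concentrations of the MIC assay. Inhibition % = [(Ac − Ap)/Ac] × 100 from A620 of drug-free control versus drug-treated culture. Checked by a modified broth microdilution (Phase 2).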
# Enterococcus faecalis [4] = assay: Antimicrobial activity against Enterococcus faecalis ATCC 29212 after 24 to 48 hrs by two-fold broth microdilution method; type: functional
# Serratia marcescens [5] = assay: Antimicrobial activity against Serratia marcescens ATCC 14576 at 128 uM after 24 to 48 hrs by two-fold broth microdilution method; type: functional, organism-based
# Summary of the method: (§1)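 Antibacterial microdilution in CAMH, inoculum 0.5 McFarland diluted in saline/CAMH, 35 °C for 18 h, with further reads at 24 and 48 h. Activity is scored at the maximum tested concentration, 128 µM. Triplicate.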
# Escherichia coli [6] = assay: Antimicrobial activity against Escherichia coli ATCC 25922 after 24 to 48 hrs by two-fold broth microdilution method; type: functional
# Candida albicans [7] = assay: Antimicrobial activity against Candida albicans ATCC 537Y at 64 uM after 48 hrs by two-fold broth microdilution method; type: functional, organism-based
# Summary of the method: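 Single top concentration of the antifungal microdilution: RPMI 1640, inoculum 0.5 McFarland diluted in saline/RPMI, 35 °C for 48 h. Activity is judged at the highest tested level, 64 µM. Run in triplicate.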
# Klebsiella pneumoniae [8] = assay: Antimicrobial activity against Klebsiella pneumoniae ATCC 700603 at 128 uM after 24 to 48 hrs by two-fold broth microdilution method; type: functional, organism-based; summary of the method: as §1
# Serratia marcescens [9] = assay: Antimicrobial activity against Serratia marcescens ATCC 14576 after 24 to 48 hrs by two-fold broth microdilution method; type: functional
# Enterobacter cloacae [10] = assay: Antimicrobial activity against Enterobacter cloacae ATCC 23355 at 128 uM after 24 to 48 hrs by two-fold broth microdilution method; type: functional, organism-based; summary of the method: as §1
# Staphylococcus aureus [11] = assay: Antimicrobial activity against multidrug-resistant Staphylococcus aureus VISA3 […] by two-fold broth microdilution method; type: functional
# Candida albicans [12] = assay: Antimicrobial activity against Candida albicans ATCC 537Y after 48 hrs by two-fold broth microdilution method; type: functional
# Summary of the method: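 Two-fold serial dilutions in RPMI 1640 per CLSI M27-A2. Stocks in DMSO/RPMI 1:20 v/v. Test range 1.0–64 µM. Inoculum set to 0.5 McFarland, then diluted in saline and RPMI 1640. Plates held at 35 °C for 48 h. MIC is the lowest concentration giving prominent growth reduction. Run in triplicate.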
# Escherichia coli [13] = assay: Antimicrobial activity against Escherichia coli ATCC 25922 at 128 uM after 24 to 48 hrs by two-fold broth microdilution method; type: functional, organism-based; summary of the method: as §1
# Enterococcus faecalis [14] = assay: Antimicrobial activity against Enterococcus faecalis ATCC 29212 at 128 uM after 24 to 48 hrs by two-fold broth microdilution method; type: functional, organism-based; summary of the method: as §1
# Klebsiella pneumoniae [15] = assay: Antimicrobial activity against Klebsiella pneumoniae ATCC 700603 after 24 to 48 hrs by two-fold broth microdilution method; type: functional
# Summary of the method: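 Two-fold serial dilutions in cation-adjusted Mueller–Hinton broth per CLSI M100-S2. Stocks in DMSO/CAMH 1:10 v/v. Range 2.0–128 µM. Inoculum set to 0.5 McFarland, then diluted in saline and CAMH. Incubated at 35 °C for 18 h. MIC is the lowest concentration with no visible growth. Plates also read at 24 and 48 h as sterility control. Triplicate.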
MIC (Enterococcus faecalis [4]),MIC (Escherichia coli [6]),MIC90 (Escherichia coli [6]),MIC (Serratia marcescens [9]),SMILES,MIC (Staphylococcus aureus [1]),MIC90 (Staphylococcus aureus [1]),log(1/MIC>90) (Staphylococcus aureus [3]),MIC90 (Enterococcus faecalis [4]),Activity (Serratia marcescens [5]),Activity (Candida albicans [7]),Activity (Klebsiella pneumoniae [8]),Activity (Enterobacter cloacae [10]),MIC (Staphylococcus aureus [11]),Activity (Escherichia coli [13]),also measured
4 µM,8 µM,15.9 µM,–,Nc1ccc(C(=O)N/N=C/c2ccc([N+](=O)[O-])o2)cc1,2 µM,4.77 µM,5.32,5.63 µM,inactive,inactive,inactive,–,–,–,MIC (Enterobacter cloacae [2]): 4 µM; MIC90 (Enterobacter cloacae [2]): 6.8 µM
32 µM,64 µM,86.1 µM,64 µM,CC(=O)N1N=C(c2ccc(Cl)cc2Cl)OC1c1ccc([N+](=O)[O-])o1 (stereo not drawn),4 µM,6.12 µM,5.21,31.7 µM,–,–,inactive,inactive,–,–,MIC90 (Serratia marcescens [9]): 85.7 µM; MIC (Candida albicans [12]): 32 µM; MIC90 (Candida albicans [12]): 42.2 µM
16 µM,–,–,–,O=C1CN(/N=C/c2ccc([N+](=O)[O-])o2)C(=O)N1 [NITROFURANTOIN],16 µM,–,–,–,inactive,–,inactive,–,–,–,MIC (Enterobacter cloacae [2]): 8 µM
–,32 µM,55 µM,–,CN(C)c1ccc(C(=O)N/N=C/c2ccc([N+](=O)[O-])o2)cc1,4 µM,7.7 µM,5.11,–,inactive,inactive,inactive,inactive,–,–,Activity (Enterococcus faecalis [14]): inactive
32 µM,64 µM,97.3 µM,64 µM,N#Cc1ccc(C(=O)N/N=C/c2ccc([N+](=O)[O-])o2)cc1,4 µM,5.35 µM,5.27,40.4 µM,–,inactive,inactive,inactive,–,–,MIC90 (Serratia marcescens [9]): 111 µM
8 µM,4 µM,–,8 µM,O=C(N[C@H](CO)[C@H](O)c1ccc([N+](=O)[O-])cc1)C(Cl)Cl [CHLORAMPHENICOL],4 µM,–,–,–,–,–,inactive,–,–,–,MIC (Enterobacter cloacae [2]): 4 µM
32 µM,32 µM,54.6 µM,64 µM,CC(=O)N1N=C(c2ccc([N+](=O)[O-])cc2)OC1c1ccc([N+](=O)[O-])o1 (stereo not drawn),4 µM,5.78 µM,5.14,57.3 µM,–,–,inactive,inactive,–,–,MIC90 (Serratia marcescens [9]): 90.5 µM; MIC (Candida albicans [12]): 32 µM; MIC90 (Candida albicans [12]): 44.6 µM

# The next lines start with the compound.
SMILES,MIC (Enterococcus faecalis [4]),MIC (Escherichia coli [6]),MIC90 (Escherichia coli [6]),MIC (Serratia marcescens [9]),MIC (Staphylococcus aureus [1]),MIC90 (Staphylococcus aureus [1]),log(1/MIC>90) (Staphylococcus aureus [3]),MIC90 (Enterococcus faecalis [4]),Activity (Serratia marcescens [5]),Activity (Candida albicans [7]),Activity (Klebsiella pneumoniae [8]),Activity (Enterobacter cloacae [10]),MIC (Staphylococcus aureus [11]),Activity (Escherichia coli [13]),also measured
CC(=O)N1N=C(c2ccc(C#N)cc2)OC1c1ccc([N+](=O)[O-])o1 (stereo not drawn),64 µM,32 µM,43.1 µM,64 µM,2 µM,3.89 µM,5.41,75.2 µM,–,–,inactive,inactive,4 µM,–,MIC90 (Serratia marcescens [9]): 96.3 µM; MIC (Candida albicans [12]): 32 µM; MIC90 (Candida albicans [12]): 47.6 µM
O=C(N/N=C/c1ccc([N+](=O)[O-])o1)c1ccc(I)cc1,–,–,–,–,2 µM,2.78 µM,5.56,–,inactive,inactive,inactive,inactive,2 µM,inactive,Activity (Enterococcus faecalis [14]): inactive
CC(=O)N1N=C(c2ccc(C(F)(F)F)cc2)OC1c1ccc([N+](=O)[O-])o1 (stereo not drawn),–,–,–,–,4 µM,5.6 µM,5.25,–,inactive,inactive,inactive,inactive,4 µM,inactive,–
CC(=O)N1N=C(c2ccc(Cl)cc2)OC1c1ccc([N+](=O)[O-])o1 (stereo not drawn),–,64 µM,88.7 µM,–,4 µM,5.45 µM,5.26,–,inactive,inactive,inactive,inactive,4 µM,–,–
NS(=O)(=O)c1ccc(C(=O)N/N=C/c2ccc([N+](=O)[O-])o2)cc1,–,–,–,–,4 µM,8.34 µM,5.08,–,inactive,inactive,inactive,inactive,–,inactive,Activity (Enterococcus faecalis [14]): inactive
CCCOc1ccc(C(=O)N/N=C/c2ccc([N+](=O)[O-])o2)cc1,64 µM,64 µM,65.8 µM,64 µM,2 µM,2.47 µM,5.61,73.5 µM,–,–,–,–,4 µM,–,MIC90 (Enterobacter cloacae [2]): 69.8 µM; MIC (Klebsiella pneumoniae [15]): 64 µM; MIC90 (Klebsiella pneumoniae [15]): 71.5 µM; MIC90 (Serratia marcescens [9]): 66.7 µM; MIC (Candida albicans [12]): 32 µM; MIC90 (Candida albicans [12]): 40.8 µM
CC(=O)N1N=C(c2ccc(Br)cc2)OC1c1ccc([N+](=O)[O-])o1 (stereo not drawn),–,–,–,–,4 µM,5.13 µM,5.29,–,inactive,inactive,inactive,inactive,8 µM,inactive,–
C[C@H]1COc2c(N3CCN(C)CC3)c(F)cc3c(=O)c(C(=O)O)cn1c23 [LEVOFLOXACIN],< 20 µM,< 20 µM,–,< 20 µM,< 20 µM,–,–,–,–,–,–,–,–,–,MIC (Enterobacter cloacae [2]): < 20 µM; MIC (Klebsiella pneumoniae [15]): < 20 µM
O=C(N/N=C/c1ccc([N+](=O)[O-])o1)c1ccc(O)cc1 [NIFUROXAZIDE],8 µM,32 µM,42 µM,–,4 µM,8.87 µM,5.05,10.6 µM,inactive,inactive,inactive,–,8 µM,–,MIC (Enterobacter cloacae [2]): 32 µM; MIC90 (Enterobacter cloacae [2]): 31.2 µM
CC(=O)N1N=C(c2ccc(Cl)c(Cl)c2)OC1c1ccc([N+](=O)[O-])o1 (stereo not drawn),–,–,–,–,4 µM,4.63 µM,5.33,–,inactive,inactive,inactive,inactive,4 µM,inactive,–
CCCCc1ccc(C(=O)N/N=C/c2ccc([N+](=O)[O-])o2)cc1,32 µM,–,–,–,2 µM,1.8 µM,5.74,55.9 µM,inactive,inactive,inactive,inactive,2 µM,inactive,–
CC1(C)S[C@@H]2[C@H](NC(=O)[C@H](N)c3ccccc3)C(=O)N2[C@H]1C(=O)O [AMPICILLIN],< 20 µM,< 20 µM,–,–,< 20 µM,–,–,–,inactive,–,inactive,–,–,–,MIC (Enterobacter cloacae [2]): 8 µM
CN[C@H](CC(C)C)C(=O)N[C@H]1C(=O)N[C@@H](CC(N)=O)C(=O)N[C@H]2C(=O)N[C@H]3C(=O)N[C@H](C(=O)N[C@H](C(=O)O)c4cc(O)cc(O)c4-c4cc3ccc4O)[C@H](O)c3ccc(c(Cl)c3)Oc3cc2cc(c3O[C@@H]2O[C@H](CO)[C@@H](O)[C@H](O)[C@H]2O[C@H]2C[C@](C)(N)[C@H](O)[C@H](C)O2)Oc2ccc(cc2Cl)[C@H]1O [VANCOMYCIN],–,–,–,–,< 20 µM,–,–,–,–,–,–,–,2 µM,–,–
O=C(N/N=C/c1ccc([N+](=O)[O-])o1)c1ccc([N+](=O)[O-])cc1,–,–,–,–,2 µM,3 µM,5.48,–,inactive,inactive,inactive,inactive,4 µM,inactive,Activity (Enterococcus faecalis [14]): inactive
O=C(N/N=C/c1ccc([N+](=O)[O-])o1)c1ccc(Br)cc1,–,–,–,–,2 µM,4.5 µM,5.35,–,inactive,inactive,inactive,inactive,–,inactive,Activity (Enterococcus faecalis [14]): inactive
